Assay results gathered from unrelated publications.
Compare with care: the assays were run in different laboratories.
Target: Activin receptor type-1 (ACVR1, Homo sapiens, UniProt Q04771)
One construct used (Q04771 21-509): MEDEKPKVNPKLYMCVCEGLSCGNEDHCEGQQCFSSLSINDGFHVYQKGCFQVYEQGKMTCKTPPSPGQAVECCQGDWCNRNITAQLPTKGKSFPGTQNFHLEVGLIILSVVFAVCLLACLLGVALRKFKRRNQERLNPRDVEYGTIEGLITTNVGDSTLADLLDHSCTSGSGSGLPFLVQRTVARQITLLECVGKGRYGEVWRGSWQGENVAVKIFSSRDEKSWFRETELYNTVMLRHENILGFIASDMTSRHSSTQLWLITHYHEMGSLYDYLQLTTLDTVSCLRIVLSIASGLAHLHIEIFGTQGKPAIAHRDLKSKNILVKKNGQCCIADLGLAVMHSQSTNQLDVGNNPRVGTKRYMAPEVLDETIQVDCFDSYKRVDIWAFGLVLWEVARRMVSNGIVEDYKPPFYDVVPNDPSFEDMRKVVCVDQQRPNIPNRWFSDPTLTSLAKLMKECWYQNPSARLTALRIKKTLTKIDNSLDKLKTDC

FC(F)(F)c1ccc2c(c1)nc(-c1cccnc1)n2C1CC1  remaining binding (cell-free assay, competition with immobilised ligand; 1 µM): 100%
FC(F)(F)Oc1cccc(-c2cnc3ccc(-c4ccncc4)nn23)c1  remaining binding (cell-free assay, competition with immobilised ligand; 5 µM): 8.9%
C[C@H](c1cccc(C#N)c1)n1cc(Cl)cc(C(N)=O)c1=N  remaining binding (cell-free assay, competition with immobilised ligand; 1 µM): 88%
F[C@@H]1CCN(c2nccc(-c3cnn4ncccc34)n2)C1  remaining binding (binding; 1 µM): 80%
Cc1cnc(Nc2ccc(C(=O)N3CCC(N4CCCC4)CC3)cc2)nc1-c1cc2ccccc2s1  remaining binding (binding, competition with immobilised ligand; 1 µM): 72%
Cc1cnn2ncc(-c3ccnc(N(C)C)n3)c2c1  remaining binding (binding; 1 µM): 100%
O=C(NCCCN1CCOCC1)c1ccc(Nc2ncc(Cl)c(-c3ccc(Cl)s3)n2)cc1  remaining binding (binding, competition with immobilised ligand; 1 µM): 78%
COc1ccc2c(c1)O[C@@H](c1ccc(OC)c(OC)c1)C[C@H]2NC(=O)C1(c2ccc3c(c2)OC(F)(F)O3)CC1  remaining binding (cell-free assay, competition with immobilised ligand; 1 µM): 100%
COc1ncc2cc3ccccc3nc2c1C#N  remaining binding (cell-free assay, competition with immobilised ligand; 5 µM): 100%
O=C(NCC1CCOCC1)c1n[nH]cc1NC(=O)c1c(F)cccc1F  remaining binding (binding, competition with immobilised ligand; 1 µM): 96%
O=C(c1ccc(Nc2ncc(Cl)c(-c3ccc(Cl)s3)n2)cc1)N1CCC(N2CCCC2)CC1  remaining binding (binding, competition with immobilised ligand; 1 µM): 41%
CN(C)c1ncc(F)c(-c2cnn3ncccc23)n1  remaining binding (binding; 1 µM): 79%
Cc1nccc(COC(=O)N2C[C@@H]3[C@@H](CNC(=O)c4ccc5[nH]nnc5c4)[C@@H]3C2)n1  remaining binding (cell-free assay, competition with immobilised ligand; 1 µM): 95%
CNC(=O)[C@@H]1CC[C@@H](n2c(-c3ccc4cnccc4c3)nc3ccc(C(=O)NCc4cccc(C(N)=O)c4)cc32)C1  remaining binding (binding, competition with immobilised ligand; 1 µM): 46%
c1cnn2ncc(-c3ccnc(N4CCC45COC5)n3)c2c1  remaining binding (binding; 1 µM): 64%
O=C(O)[C@@H]1[C@@H](Cn2nnc3ccccc3c2=O)CC[C@H]1C(=O)c1ccc(OCCC2CCOCC2)cc1  remaining binding (cell-free assay, competition with immobilised ligand; 1 µM): 100%
N[C@H]1CCN(c2nccc(-c3cnn4ncccc34)n2)C1  remaining binding (binding; 1 µM): 85%
c1cncc(-c2cccc(Nc3nccc(NC4CCCCC4)n3)c2)c1  remaining binding (binding, competition with immobilised ligand; 10 µM): 15%
C[C@@H]1CCN(c2nccc(-c3cnn4ncccc34)n2)C1  remaining binding (binding; 1 µM): 100%
COc1ccc2c(O[C@@H]3C[C@H]4C(=O)N[C@]5(C(=O)O)CC5/C=C\CCCCC[C@H](NC(=O)OC5CCCC5)C(=O)N4C3)cc(-c3csc(NC(=O)C(C)C)n3)nc2c1C (stereo partly drawn)  remaining binding (cell-free assay, competition with immobilised ligand; 1 µM): 100%
C[C@@H](c1ccc(-n2cnc3c(N)ncnc32)cc1)N1CCc2nn(C)c(Cc3ccccc3)c2C1=O  remaining binding (binding, competition with immobilised ligand; 0.1 µM): 85%
